Neddyl block = blocks human cullin neddylation; AID 651699; inhibition, % at 25 µM; TR-FRET cullin neddylation, biochemical; 360,000 tested, 0.58% active; in the data active = inhibition above about 36%
Target sequence (P61081 whole entry, looked up): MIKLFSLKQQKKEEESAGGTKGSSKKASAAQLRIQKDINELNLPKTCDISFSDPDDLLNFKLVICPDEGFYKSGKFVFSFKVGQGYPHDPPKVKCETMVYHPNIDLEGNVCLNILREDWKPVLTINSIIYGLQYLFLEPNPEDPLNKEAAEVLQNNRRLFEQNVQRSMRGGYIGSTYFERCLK
Target sequence (Q13564 whole entry, looked up): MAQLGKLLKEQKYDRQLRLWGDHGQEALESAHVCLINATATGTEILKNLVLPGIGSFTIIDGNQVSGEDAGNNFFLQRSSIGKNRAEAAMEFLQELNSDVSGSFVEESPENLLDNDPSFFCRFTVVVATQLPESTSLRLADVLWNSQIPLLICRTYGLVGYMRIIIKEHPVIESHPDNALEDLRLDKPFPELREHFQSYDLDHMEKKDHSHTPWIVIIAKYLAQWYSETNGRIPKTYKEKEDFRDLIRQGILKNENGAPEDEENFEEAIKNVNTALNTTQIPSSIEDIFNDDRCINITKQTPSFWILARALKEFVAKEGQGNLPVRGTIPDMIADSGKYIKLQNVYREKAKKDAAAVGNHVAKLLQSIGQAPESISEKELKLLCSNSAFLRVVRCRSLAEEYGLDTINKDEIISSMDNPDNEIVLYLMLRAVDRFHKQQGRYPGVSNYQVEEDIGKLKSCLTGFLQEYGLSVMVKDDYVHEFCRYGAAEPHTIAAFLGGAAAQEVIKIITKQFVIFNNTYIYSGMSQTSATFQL
PfG6PD inh = PfG6PD (Plasmodium falciparum) enzyme inhibition. PfGluPho enzyme, NADPH resazurin-diaphorase fluorescence. inhibition, % at 20 µM. 350,000 tested, 0.78% active. AID 504690;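 active = inhibition reaching at least a set limit at 20 µM in the primary screen, cut at about 59% in these data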;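 note: 0% = DMSO wells with substrate and 100% = DMSO wells lacking glucose-6-phosphate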
PfM18AAP inh = blocks P. falciparum M18 aspartyl aminopeptidase; 290,000 tested, 1.2% active; recombinant PfM18AAP, H-Glu-NHMec fluorogenic cleavage; inhibition, % at 7.35 µM;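 active = inhibition above the campaign mean inhibition over all tested compounds plus 3 SD, cut at about 28% in these data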;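 note: 0% = plate median of test compound wells and 100% = 2 mM ZnCl2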
HKDC1 inh = HKDC1 (human) hexokinase inhibition; recombinant HKDC1, G6PDH/diaphorase resazurin coupled fluorescence; AID 493160; 340,000 tested, 0.16% active; Q2TB90; inhibition, % at 20 µM;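 active = inhibition above about 35% when tested at 20 µM, limit read from the data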;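 note: plate controls were DMSO wells with enzyme for no effect and DMSO wells lacking enzyme for full effect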
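Incubation: 90 min at room temperature in dark / Material: recombinant HKDC1 (HK5) hexokinase enzyme, produced in-house / Quantity: enzyme 5 µg/mL final / Compound: one dose of 20 µM, 1% DMSO / Reagent: glucose and ATP substrates / Buffer or medium: Tris pH 8.0 buffer with MgCl2, Tween-20, BSA, BME / Technique: resorufin fluorescence at 613 nm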
Neddyl conf = confirmation of human cullin neddylation inhibitors; shares compounds with Neddyl block; TR-FRET cullin neddylation biochemical assay; calls only at 25 µM; 1,800 tested, 13% active; AID 652217; in the data active = inhibition above about 40%;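 note: neddylation substrate is the cullin 1 ring ligase complex with SKP2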
* hit, by the source's call; i = inactive; x = not tested or not shown; + = active, no number. The list is not random: actives were taken first. Their share in the collection is about 2.2%.

SMILES | Neddyl block | PfG6PD inh | PfM18AAP inh | HKDC1 inh | Neddyl conf
COCCn1nnnc1C(C(C)C)N(Cc1ccccc1)Cc1cc2cc(OC)ccc2[nH]c1=O (stereo not given) | x | 15 | -2 | -1 | x
COCCCn1c(=O)c2sccc2n2c(CCCC(=O)NCc3ccc(F)cc3)nnc12 | 42* | -4 | 0 | -3 | i
COc1cccc(/C=C/C(=O)OCC(=O)c2ccc[nH]2)c1 | 40* | 1 | x | x | i
NC(=S)N=Nc1ccc(NN=C(N)N)cc1 | -20 | 99* | 67* | 5 | x
O=C(/C(=C/c1ccccc1)n1cncn1)c1ccc(Cl)cc1Cl | 3 | 6 | 54* | 11 | x
COc1ccc(-n2ncc3c(N4CCCCC4)ncnc32)cc1 | 38* | 0 | 3 | 7 | x
COc1cc(/C=C(\C#N)C(=O)NCC2CCCO2)ccc1OCC(=O)O (stereo not given) | -3 | 6 | 3 | 9 | x
COc1ccc(OC)c(S(=O)(=O)CC(=O)c2cc3ccc(OC)cc3oc2=O)c1 | -3 | -5 | 10 | 20 | x
Cc1ccccc1C(=O)NNC(=S)NC(=O)c1cccnc1 | 5 | -1 | 28 | -5 | x
COc1ccc(C(=O)Nc2ccc(Cl)cc2F)cc1S(=O)(=O)N1CCCC1 | 4 | 4 | x | -2 | x
Nc1nnc(SCC(=O)c2ccccc2)s1 | -8 | 5 | 15 | 6 | x
CCc1ccc(OCCCCCn2ccnc2)cc1 | -5 | 1 | -12 | -8 | x
O=C(COC(=O)CNC(=O)c1ccc(Cl)cc1Cl)NC1CCCCC1 | -4 | -13 | -1 | -4 | x
Cc1ccc(C)c(S(=O)(=O)C(C#N)c2nc3ccccc3nc2N2CC(C)OC(C)C2)c1 (stereo not given) | 43* | -27 | 3 | 4 | i
Nn1c(-c2ccccc2)nc2cc(Cl)ccc2c1=O | 5 | 10 | 3 | -5 | x
CN(C)CCN(Cc1cc2cc3c(cc2[nH]c1=O)OCO3)C(=S)NCC1CCCO1 (stereo not given) | 41* | -16 | -1 | 1 | i
O=C(Nc1ccon1)c1ccc(F)c(S(=O)(=O)N2CCCCC2)c1 | -2 | -13 | 4 | 4 | x
Cn1c2ccccc2c2c(C(=O)N3CCN(C(=O)c4ccco4)CC3)cn(C3CCCCC3)c(=O)c21 | 45* | -5 | 7 | -3 | i
COc1ccc(OC)c(-c2oc3ccccc3c(=O)c2O)c1 | 28 | -46 | -2 | -12 | x
CN(C)c1cccc(C(=O)OCC(=O)Nc2ccccc2-c2ccccc2)c1 | 40* | 10 | -2 | -6 | i
O=C(NCCc1ccccc1)C(=O)NCC1OCCN1S(=O)(=O)c1ccc(F)cc1 (stereo not given) | -3 | -1 | 5 | -7 | x
N#Cc1cc2c(=O)n3ccccc3nc2n(CCCn2ccnc2)c1=N | 46* | 5 | -1 | 3 | i
CC(C)(C)OC(=O)N1CCC(c2c(C(=O)NCC3CCN(C4CCCC4)C3)cnn2-c2cccc(Cl)c2)CC1 (stereo not given) | 3 | 2 | 3 | -6 | x
Nc1nc2ccc(C(=O)Nc3ccc(N4CCOCC4)cc3)cc2s1 | 12 | 17 | x | 1 | x
COCCn1c(/C=C/c2ccccc2)nc2ccccc21 | x | 44 | 2 | 0 | x
SMILES | Neddyl block | PfG6PD inh | PfM18AAP inh | HKDC1 inh | Neddyl conf
CCC(=O)Nc1ccc(C(=O)CSc2nnc(-c3ccc(NS(=O)(=O)CC)cc3)o2)cc1OC | 44* | -43 | 0 | -3 | i
COc1ccccc1N(C(=O)c1snc(C(N)=O)c1N)C(C(=O)NC1CCCC1)c1ccco1 (stereo not given) | 43* | -4 | -2 | -7 | +
Cn1c(=O)c(C(=O)COC(=O)c2cc(-c3ccco3)nc3ccccc23)c(N)n(Cc2ccccc2)c1=O | x | x | -5 | x | x
CCn1cc(C(=O)O)c(=O)c2cc(F)c(N3CCN(C(=O)Nc4ccccc4)CC3)cc21 | 53* | 9 | 3 | 14 | i
NC(=O)CSc1nc2cc(Cl)ccc2c(=O)n1C1CCCCC1 | -2 | 9 | -6 | -1 | x
CN1C(=O)Cc2cc(S(=O)(=O)Nc3ccc(Cl)cc3)ccc21 | -9 | -9 | 29* | 4 | x
O=C(NCc1ccc(F)cc1)c1cc(C2CCCN(C(=O)CCCc3ccccc3)C2)on1 (stereo not given) | 8 | x | x | x | x
COc1ccc2oc(C(=O)CCC(=O)O)c(N)c2c1 | 48* | 4 | -2 | 5 | i
CCOc1ccccc1/C=N/n1c(COc2ccccc2)n[nH]c1=S | 4 | 28 | 31* | 0 | x
O=[N+]([O-])c1cccc(/C=N\N=C2c3ccccc3-c3ccccc32)c1O | -25 | 31 | 15 | 2 | x
COCc1c(C(=O)N(C)Cc2ccccc2N2CCCC2)oc2ccccc12 | 5 | -2 | x | -2 | x
COc1cc(/C=N\NC(=O)c2ccc(-c3ccccc3)cc2)cc(Br)c1O | 45* | 2 | 2 | 1 | i
O=C(O)CCc1ccc(-c2ccccc2)o1 | 1 | 66* | -57 | -4 | x
CN1CCc2c1nc1ccccc1c2NC(=O)CN1CCCC1 | 41* | -5 | 3 | -7 | i
Cc1cccc(OCC(=O)NC(=S)NNC(=O)c2ccncc2)c1 | 8 | 77* | 45* | -6 | x
O=C(CSC1=NNC(c2ccccn2)S1)Nc1ccc(C(F)(F)F)cc1 (stereo not given) | -7 | 1 | 12 | -24 | x
CC(=O)c1cccc(NC(=S)N2CCN(S(=O)(=O)c3ccccc3)CC2)c1 | -7 | 21 | -1 | -6 | x
C=CCc1c(C)nc(-c2ccccc2)nc1Nc1ccc(O)cc1 | 10 | -8 | -4 | 1 | x
COc1ccc(S(=O)(=O)CC(=O)c2cc3cc(Br)ccc3oc2=O)cc1 | -4 | 9 | 29* | 19 | x
O=C(N/N=C/c1ccc([N+](=O)[O-])o1)c1ccncc1 | 43* | 9 | 13 | -2 | i
COc1ccc(NC(=O)c2ccc(Br)o2)cc1 | -3 | 20 | 0 | -7 | x
O=C(Nc1ccc([N+](=O)[O-])cc1)OC1CCS(=O)(=O)C1 (stereo not given) | -23 | x | x | x | x
CCn1cc(C(=O)O)c(=O)c2cc(F)c(N3CCN(C(=S)NC(=O)c4ccc(OC)cc4)CC3)cc21 | 53* | 3 | -8 | 2 | i
CCCCN(CCCC)Cc1cc(=O)oc2cc(OC)c(Cl)cc12 | 26 | x | x | x | x
Nc1ncnc2c1ncn2C1OC(COP(=O)(O)O)C(O)C1O (stereo not given) | 56* | 8 | 3 | -2 | +
SMILES | Neddyl block | PfG6PD inh | PfM18AAP inh | HKDC1 inh | Neddyl conf
CCC1CCCCN1CCCNC(=O)c1cc2c(=O)[nH]c3ccccc3c2n1C (stereo not given) | 40* | 5 | 8 | -3 | i
CC(=O)c1ccc(-c2ccc(C(=O)N3CCN(c4ccc(F)cc4)CC3)o2)cc1 | -1 | 5 | -4 | -4 | x
O=C(NNC(=O)c1ccccc1C(F)(F)F)c1csc(N2CCOCC2)n1 | 14 | -2 | -1 | -6 | x
O=C(NNC1=Nc2ccccc2SC1)c1cccc([N+](=O)[O-])c1 | 43* | -23 | -7 | -22 | i
O=C(Nc1ccccc1)c1cc2ccccc2c(=O)s1 | -39 | 29 | 4 | -5 | x
O=C(N/N=C/c1ccccc1C(=O)O)c1cccc(S(=O)(=O)Nc2cc(Cl)ccc2Cl)c1 | 2 | -20 | -8 | 5 | x
COc1cc(/C=C2\CCC/C(=C\c3ccc(O)c(OC)c3)C2=O)ccc1O | 3 | -2 | 15 | 11 | x

Screens deposited in PubChem by several laboratories.
